Compound activity (PubChem)
Hits are enriched below; roughly 2.8% of the tested compounds scored in any of these assays.
T cell modulator: modulators of CD8 T cell-vesicle binding, primary screen, mouse 2C CD8+ T cells, flow cytometry; 2C CD8+ T cell-vesicle binding; stronger effect = lower value; response (vesicle binding), % at 7 µM; actives 0.068% (n = 330,000); AID 2052, 2009;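 active = response, share of CD8 T cells binding vesicles, and their 90th percentile fluorescence all below set limits, cut at about 80% in these data, passing the limit was not always enough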;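 also: values below 100% mean blocked vesicle binding to the CD8+ T cells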
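Material: murine 2C transgenic CD8+ T lymphocytes / Also added: QL9-peptide-loaded Drosophila micro-vesicles bearing Ld, ICAM-1 and B7-1 / Schedule: binding step 1.5 h, 37 °C, antibody labelling 20 min, ice / Signal: flow cytometry, PE anti-B7-1 (FL2) versus Alexa647 anti-CD8 (FL8), PFA-fixed / Evaluation: percent CD8+ FL2 mean versus row control / Benchmarks: naked versus QL9-loaded vesicles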
Rtt109 Vps75: inhibitors of C. albicans Rtt109/Vps75 HAT, primary screen, biochemical, ThioGlo CoA-SH fluorescence, plate reader | inhibition, % at 34.9 µM | purified Rtt109/Vps75, 4 h | AID 540336, 2011 | actives 0.16% (n = 330,000);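 active = inhibition of at least 50% in every replicate; inconclusive = best replicate reaches 50% inhibition but some replicates fall short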
Target sequence (Q5AAJ8 whole entry, looked up): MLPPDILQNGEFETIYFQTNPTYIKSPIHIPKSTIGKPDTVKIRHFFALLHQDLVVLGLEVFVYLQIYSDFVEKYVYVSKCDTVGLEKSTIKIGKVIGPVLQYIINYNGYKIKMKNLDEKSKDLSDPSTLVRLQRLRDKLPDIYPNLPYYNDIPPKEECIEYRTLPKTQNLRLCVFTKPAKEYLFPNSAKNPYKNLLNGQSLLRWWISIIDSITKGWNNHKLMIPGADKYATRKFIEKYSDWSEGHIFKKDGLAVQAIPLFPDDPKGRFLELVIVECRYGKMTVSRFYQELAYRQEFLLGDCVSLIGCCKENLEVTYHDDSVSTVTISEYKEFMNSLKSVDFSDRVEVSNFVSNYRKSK
GASC-1 inh: inhibitors of GASC-1 histone demethylase, primary screen, biochemical, fluorescence, DELFIA europium | Lysine-specific demethylase 4C (Homo sapiens), Q9H3R0 | GST-JMJD2C(1-420) H3K9me3 demethylation | inhibition, % at 2.35 µM | actives 0.069% (n = 330,000) | AID 2099, 2009;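 active = more than half of a compound's replicate wells show inhibition beyond 50%, single wells judged on their own value; inconclusive = some, but no more than half, of replicates pass 50% inhibition; inactive = no replicate passes 50% inhibition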;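 also: signal counts dimethyl H3K9 product captured on neutravidin plate; 0% = median of DMSO wells and 100% = 0.3 times that DMSO median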
GRIN3A LBD mod: binders of NR3A ligand-binding domain, primary screen, biophysical, differential scanning fluorimetry, uHTS; Tm shift relative to glycine control, % at 25 µM; actives 2.5% (n = 340,000); NR3A LBD differential scanning fluorimetry, Tm shift; 0% = protein alone, 100% = glycine-bound protein;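 active = melting temperature shift of at least 10% of the positive control shift, at one fixed dose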
An asterisk follows results filed as active; ? = inconclusive; / = no result given.

SMILES | T cell modulator | Rtt109 Vps75 | GASC-1 inh | GRIN3A LBD mod
Cc1sc2ncnc(N/N=C/c3cccc(O)c3)c2c1C | 0.0 | 7.8 | -6.2 | 13.4*
CC(=O)C(Cc1ccccc1)NC(=O)COC(=O)c1cccc(C)c1[N+](=O)[O-] (stereo unspecified) | 472.7 | 4.5 | 2.0 | 1.1
Cc1cccc(CNC(=O)C2CCC(=O)N(Cc3ccccc3F)C2)n1 (stereo unspecified) | / | 16.8 | 9.7 | 0.1
CCCc1nc2c(=O)n(C)c(=O)[nH]c2n1CCC | 249.0 | -2.1 | -12.7 | 14.0*
CCOC(=O)c1[nH]c2ccc(F)cc2c1NC(=O)C1=COCCO1 | 438.6 | 5.2 | 1.6 | 19.7*
C/C(=N\NC(=O)CNC(=O)c1ccc(F)cc1)c1ccco1 | 184.7 | 0.8 | -5.7 | 0.2
CC(C)CCN(C(=O)C1=COCCO1)c1c(N)n(Cc2ccccc2)c(=O)[nH]c1=O | 706.4 | 17.0 | 74.9* | -0.6
CC1CN(Cc2c(O)ccc3c(=O)c(-c4ccccc4)coc23)CC(C)O1 (stereo unspecified) | 275.6 | -15.9 | -2.8 | 1.2
COc1cc(/C=N/NC(=O)c2c(C)nnn2-c2nonc2N)ccc1O | 253.5 | / | 5.9 | 13.5*
CCCCN1C(=O)C(O)(c2ccccc2)c2cc(Br)ccc21 (stereo unspecified) | 262.4 | -1.0 | 4.0 | -0.7
Cc1ccccc1OCc1nnc(SCC(=O)Nc2ccc3c(c2)OCO3)n1C | 565.9 | 3.7 | -2.1 | 1.2
Oc1cc2c(cc1O)C1c3ccc(O)c(O)c3OCC1(O)C2 (stereo unspecified) | 669.3 | 159.3* | / | -1.9
CCCCN(C(=O)CN1C(=O)C2CCCCC2C1=O)c1c(N)n(CCC)c(=O)[nH]c1=O (stereo unspecified) | 374.8 | 0.1 | -6.1 | -1.6
Cc1nnc(N/N=C/c2ccccc2O)n1N | 314.5 | -2.8 | -44.6 | -2.1
CC(C)n1nnnc1SCC(=O)NC1CCCC1 | 108.6 | -1.6 | 3.2 | -0.8
O=C(Nc1cccc(NC(=O)c2ccc3c(c2)OCO3)c1)c1ccccc1 | 303.4 | -2.0 | 6.0 | -4.8
Cc1ccc(C(=O)NCCc2nnc3ccc(NCc4ccc5c(c4)OCO5)nn23)cc1 | 190.3 | -1.4 | -13.2 | 0.7
COc1ccc2nc(-c3ccccc3)[nH]c2c1 | 309.6 | -5.3 | 1.3 | -6.3
Cc1ccc(C(=O)Nc2ccc(C)c(S(=O)(=O)Nc3ccccc3Cl)c2)s1 | 177.9 | -2.4 | -0.8 | 11.1*
COc1ccccc1-n1c(SCC(=O)Nc2ccccc2C)nc(O)cc1=O | 318.7 | -11.7 | 3.0 | 1.5
O=C(CN1C(=O)C(=O)N(C2CCCC2)C1=O)NCCc1ccc(Cl)cc1Cl | 813.6 | -4.2 | 2.3 | 0.9
Cc1ccnc(Nc2nc(-c3ccc(O)cc3)cs2)c1 | 414.5 | 20.8 | 8.0 | 17.9*
O=C(NCC1CCCO1)C1CCN(C(=O)c2ccc(Br)cc2)CC1 (stereo unspecified) | 799.2 | -14.9 | -3.4 | 13.7*
COc1ccc(C(=O)NCc2nnc(SCC(=O)NCc3ccco3)o2)cc1 | 725.2 | -0.8 | 9.0 | 1.3
O=C(CSc1nnc(-c2c[nH]c3ccccc23)o1)c1ccc(-c2ccccc2)cc1 | 257.4 | -3.1 | -7.3 | 24.2*
SMILES | T cell modulator | Rtt109 Vps75 | GASC-1 inh | GRIN3A LBD mod
CCOCCCNC(=O)C1(O)c2cc(Br)ccc2NC(=O)N1c1ccc(OCC)cc1 (stereo unspecified) | 220.6 | 15.3 | 1.3 | 12.0*
O=C(NCc1ccccc1)c1ccco1 | 294.2 | -3.0 | 2.3 | -0.2
CC(=O)Nc1ccc(NC(=O)c2nc(S(=O)(=O)Cc3ccccc3)ncc2Cl)cc1 | 468.5 | 113.3* | -9.1 | 3.0
COc1cc(Cl)ccc1OCc1cc(C(=O)N2C[C@H]3CC[C@H]2C3)no1 | 324.6 | -4.0 | -1.9 | 12.6*
O=C(c1ccc([N+](=O)[O-])cc1)N1CCN=C1SCc1ccccc1 | 222.0 | 2.9 | -22.7 | 0.9
COc1ccc(C(=O)Nc2ccc(NC(=O)c3ccco3)cc2)cc1 | 245.5 | 2.0 | 7.0 | 16.3*
COc1ccc(S(=O)(=O)NCC2(N3CCOCC3)CCCCC2)cc1OC | / | 1.5 | / | -0.9
COc1ccc2nc(NC(=O)CSc3ccccc3)sc2c1 | 186.8 | 11.7 | -4.0 | 30.8*
Cc1cccc(NC(=O)CCCC(=O)OC(C)C(=O)c2ccccc2)c1 (stereo unspecified) | 187.7 | -5.2 | -5.7 | 2.7
COc1c(-c2ccc(O)cc2)oc2cc(O)cc(O)c2c1=O | 118.9 | 19.4 | / | -1.9
Cc1ccc(Nc2nc(-c3cccnc3)nc3ccccc23)cc1 | 533.7 | 8.3 | -5.1 | -2.3
CCN(c1ccccc1)S(=O)(=O)c1cc(C(=O)Nc2cccc(Cl)c2)ccc1F | 224.4 | -5.7 | -7.3 | 15.4*
Cc1ccc(CNC(=O)c2nc3nc(C)cc(C)n3n2)cc1 | 241.4 | -36.7 | 2.3 | 0.1
COc1ccc(C(=O)O/N=C(\N)c2ccc(Br)cc2)cc1 | / | 12.3 | -2.7 | 20.0*
COc1ccccc1OCc1ccc(C(=O)Nc2ccccc2)cc1 | 278.5 | -0.9 | 13.4 | -14.6
C=CCC[C@@H](Cc1ccc(F)cc1)C(=O)OCCNC(=O)[C@H](CC=C)CC(=O)NCCO | 299.6 | -6.9 | -0.4 | -0.2
N#CC1=C(S)N(c2ccccc2)C(c2ccc(-c3cccc(Cl)c3)o2)NC1=O (stereo unspecified) | 202.5 | 98.8* | 2.0 | 0.7
CC(=O)c1cccc(NS(=O)(=O)c2ccc(N/C=C/C(=O)c3ccc(F)cc3)cc2)c1 | 124.4 | 1.3 | -1.5 | 18.1*
CC1(C)CC[C@]2(C(=O)O[C@@H]3OC(CO)[C@@H](O)[C@H](O)[C@H]3O)CC[C@]3(C)C(=CCC4[C@@]5(C)CC[C@H](O[C@@H]6OC(C(=O)O)[C@@H](O)[C@H](O)[C@H]6O)C(C)(C)C5CC[C@]43C)[C@@H]2C1 (stereo partly specified) | 335.1 | 5.7 | -1.5 | 0.3
CCOc1ccc(/C=N/NC(=O)c2cccc3ccccc23)c(OCC)c1 | 599.7 | -1.7 | 2.2 | -0.9
CC(C)(C)N1C(=O)c2ccc(C(=O)Nc3ccc(-c4nc5ccccc5[nH]4)cc3)cc2C1=O | 251.5 | 1.7 | 2.3 | 34.7*
O=C(CN1c2ccccc2Sc2ccccc21)N/N=C/c1ccc(Cl)cc1Cl | 91.0 | -13.2 | -4.0 | 14.8*
COCCN(C(=O)COC(=O)c1ccccc1Nc1ccccc1)c1c(N)n(Cc2ccccc2)c(=O)[nH]c1=O | 138.6 | 7.9 | 4.1 | 19.5*
CCOc1ccc2nc(NC(=O)CSC3=NCCS3)sc2c1 | 156.9 | 9.1 | -13.3 | 18.4*
O=C(Nc1ccc(N2CCCC2)c(S(=O)(=O)Nc2cccc(C(F)(F)F)c2)c1)c1cccs1 | 223.6 | 2.6 | -1.2 | 29.9*
O=C(NCCC1=CCCCC1)C(=O)NCC(c1ccco1)N1CCN(c2ccc(F)cc2)CC1 (stereo unspecified) | 189.2 | -2.9 | -2.7 | 10.0*
Cc1ccc(OC(F)F)c(NC(=O)Nc2cccc(C(F)(F)F)c2)c1 | 335.3 | -1.9 | -7.8 | 28.9*
Cc1nc(NC(=O)c2ccco2)sc1C(=O)O | 249.6 | -4.0 | 23.4 | 1.4
O=C(NC1CCCC1)C1CC(c2ccc(F)cc2)=NO1 (stereo unspecified) | 0.0* | -0.8 | 8.2 | -4.1
